Biological target: not listed separately
Assay: Inhibition of H+/K+ ATPase in hog gastric mucosa
Format: tissue-based, Sus scrofa
Conditions: not given
In short: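 Hog gastric H+/K+-ATPase (0.5–1 µg/100 µl), nigericin 1:1 with enzyme. Buffer 4 mM Pipes/8 mM Tris pH 7.4, 0.25 M sucrose, 1 mM MgCl2, 1 mM KCl as stimulant. Compounds 1e-4 to 1e-9 M final from DMSO stocks. Started with 1 mM Na-ATP, 30 min at room temperature. Phosphate read by malachite green at 680 nm; sigmoidal fit gives IC50.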

| Log IC50 | SMILES |
| --- | --- |
| -4.9 | COCCNC(=O)c1cn2c(C)c(C)nc2c2c1CCC(c1ccccc1)C2 (configuration not stated) |
| -4.8 | Cc1cn2cc(C(=O)N(C)C)c3c(c2n1)CC(c1ccccc1)CC3 (configuration not stated) |
| -6.3 | COCc1cn2c(C)c(C)nc2c2c1CCC(c1ccccc1)C2 (configuration not stated) |
| -5.1 | Cc1cn2ccc3c(c2n1)CC(c1ccccc1)CC3 (configuration not stated) |
| -5.5 | Cc1nc2c3c(c(C(=O)N(C)C)cn2c1CO)CCC(c1ccccc1)C3 (configuration not stated) |
| -6 | Cc1nc2c3c(c(C(=O)N(C)C)cn2c1C)CCC(c1ccccc1)C3 (configuration not stated) |
| -7 | Cc1nc2c3c(ccn2c1CC#N)CCC(c1ccccc1)O3 (configuration not stated) |
| -5.9 | Cc1nc2c3c(c(C(N)=O)cn2c1C)CCC(c1ccccc1)C3 (configuration not stated) |
| -6.2 | CNC(=O)c1cn2c(C)c(C)nc2c2c1CCC(c1ccccc1)C2 (configuration not stated) |
| -5.9 | Cc1nc2c3c(c(C(=O)NCCO)cn2c1C)CCC(c1ccccc1)C3 (configuration not stated) |
| -5.9 | Cc1nc2c3c(c(C(=O)N4CCCC4)cn2c1C)CCC(c1ccccc1)C3 (configuration not stated) |
| -5 | Cc1nc2c3c(c(C(=O)N4CCOCC4)cn2c1C)CCC(c1ccccc1)C3 (configuration not stated) |
| -4.9 | Cc1nc2c3c(c(C(=O)N(C)C)cn2c1Br)CCC(c1ccccc1)C3 (configuration not stated) |
| -6.6 | Cc1nc2c3c(ccn2c1C)CCC(c1ccccc1)C3 (configuration not stated) |

Tested on: Gastric gland
Assay: Effect on acid secretion in rabbit intact gastric glands assessed as inhibition of [14C][…] accumulation
Format: functional, tissue-based
Conditions: Oryctolagus cuniculus
In short: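 Glands stimulated with 1 mM dibutyryl cAMP with or without inhibitor (3 nM–100 µM). Stopped by centrifugation, 10 s at 20,000g. 14C-aminopyrine radioactivity measured in supernatant and in NaOH-dissolved pellet. Accumulation taken from the pellet/supernatant ratio, normalized to gland wet/dry weight. IC50 obtained by fitting the expected inhibition equation.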

| IC50 | SMILES |
| --- | --- |
| 1.26 µM | COCCNC(=O)c1cn2c(C)c(C)nc2c2c1CCC(c1ccccc1)C2 (configuration not stated) |
| 7.94 µM | Cc1cn2cc(C(=O)N(C)C)c3c(c2n1)CC(c1ccccc1)CC3 (configuration not stated) |
| 2 µM | COCc1cn2c(C)c(C)nc2c2c1CCC(c1ccccc1)C2 (configuration not stated) |
| 7.94 µM | Cc1cn2ccc3c(c2n1)CC(c1ccccc1)CC3 (configuration not stated) |
| 10 µM | Cc1nc2c3c(c(C(=O)N(C)C)cn2c1CO)CCC(c1ccccc1)C3 (configuration not stated) |
| 0.398 µM | Cc1nc2c3c(c(C(=O)N(C)C)cn2c1C)CCC(c1ccccc1)C3 (configuration not stated) |
| 0.0631 µM | Cc1nc2c3c(ccn2c1CC#N)CCC(c1ccccc1)O3 (configuration not stated) |
| 2 µM | Cc1nc2c3c(c(C(N)=O)cn2c1C)CCC(c1ccccc1)C3 (configuration not stated) |
| 1 µM | CNC(=O)c1cn2c(C)c(C)nc2c2c1CCC(c1ccccc1)C2 (configuration not stated) |
| 10 µM | Cc1nc2c3c(c(C(=O)NCCO)cn2c1C)CCC(c1ccccc1)C3 (configuration not stated) |
| 0.316 µM | Cc1nc2c3c(c(C(=O)N4CCCC4)cn2c1C)CCC(c1ccccc1)C3 (configuration not stated) |
| 6.31 µM | Cc1nc2c3c(c(C(=O)N4CCOCC4)cn2c1C)CCC(c1ccccc1)C3 (configuration not stated) |
| 10 µM | Cc1nc2c3c(c(C(=O)N(C)C)cn2c1Br)CCC(c1ccccc1)C3 (configuration not stated) |
| 0.794 µM | Cc1nc2c3c(ccn2c1C)CCC(c1ccccc1)C3 (configuration not stated) |

Tested on: not listed separately
Assay: Dissociation constant, pKa of the compound
Format: physicochemical
Conditions: not given
In short: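 Potentiometric co-solvent titration in 0.15 mol/l KCl over pH 2.0–11.0 at 25 °C. Methanol used as co-solvent in varying portions, with 0.5 mol/l KOH and HCl as titrants.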

| pKa | SMILES |
| --- | --- |
| 7.22 | COCCNC(=O)c1cn2c(C)c(C)nc2c2c1CCC(c1ccccc1)C2 (configuration not stated) |
| 6.67 | Cc1cn2cc(C(=O)N(C)C)c3c(c2n1)CC(c1ccccc1)CC3 (configuration not stated) |
| 7.79 | COCc1cn2c(C)c(C)nc2c2c1CCC(c1ccccc1)C2 (configuration not stated) |
| 7.63 | Cc1cn2ccc3c(c2n1)CC(c1ccccc1)CC3 (configuration not stated) |
| 6.32 | Cc1nc2c3c(c(C(=O)N(C)C)cn2c1CO)CCC(c1ccccc1)C3 (configuration not stated) |
| 7.16 | Cc1nc2c3c(c(C(=O)N(C)C)cn2c1C)CCC(c1ccccc1)C3 (configuration not stated) |
| 7.26 | Cc1nc2c3c(c(C(N)=O)cn2c1C)CCC(c1ccccc1)C3 (configuration not stated) |
| 7.22 | Cc1nc2c3c(c(C(=O)NCCO)cn2c1C)CCC(c1ccccc1)C3 (configuration not stated) |
| 7.2 | Cc1nc2c3c(c(C(=O)N4CCCC4)cn2c1C)CCC(c1ccccc1)C3 (configuration not stated) |
| 7.05 | Cc1nc2c3c(c(C(=O)N4CCOCC4)cn2c1C)CCC(c1ccccc1)C3 (configuration not stated) |
| 5.11 | Cc1nc2c3c(c(C(=O)N(C)C)cn2c1Br)CCC(c1ccccc1)C3 (configuration not stated) |
| 8.05 | Cc1nc2c3c(ccn2c1C)CCC(c1ccccc1)C3 (configuration not stated) |

Tested on: not listed separately
Assay: Distribution coefficient, log D at pH 7.4
Format: physicochemical
Conditions: octanol/water
In short: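 Potentiometric titration, pH 2.0–11.0, 25 °C, in 0.15 mol/l KCl mixed with water-saturated 1-octanol in varying octanol portions. Titrants were 0.5 mol/l KOH and HCl. Distribution coefficients between 1-octanol and aqueous KCl were derived from these titrations.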

| logD | SMILES |
| --- | --- |
| 3.31 | COCCNC(=O)c1cn2c(C)c(C)nc2c2c1CCC(c1ccccc1)C2 (configuration not stated) |
| 2.77 | Cc1cn2cc(C(=O)N(C)C)c3c(c2n1)CC(c1ccccc1)CC3 (configuration not stated) |
| 3.93 | COCc1cn2c(C)c(C)nc2c2c1CCC(c1ccccc1)C2 (configuration not stated) |
| 3.81 | Cc1cn2ccc3c(c2n1)CC(c1ccccc1)CC3 (configuration not stated) |
| 2.23 | Cc1nc2c3c(c(C(=O)N(C)C)cn2c1CO)CCC(c1ccccc1)C3 (configuration not stated) |
| 2.9 | Cc1nc2c3c(c(C(=O)N(C)C)cn2c1C)CCC(c1ccccc1)C3 (configuration not stated) |
| 3.21 | Cc1nc2c3c(c(C(N)=O)cn2c1C)CCC(c1ccccc1)C3 (configuration not stated) |
| 2.81 | Cc1nc2c3c(c(C(=O)NCCO)cn2c1C)CCC(c1ccccc1)C3 (configuration not stated) |
| 3.37 | Cc1nc2c3c(c(C(=O)N4CCCC4)cn2c1C)CCC(c1ccccc1)C3 (configuration not stated) |
| 2.76 | Cc1nc2c3c(c(C(=O)N4CCOCC4)cn2c1C)CCC(c1ccccc1)C3 (configuration not stated) |
| 3.8 | Cc1nc2c3c(c(C(=O)N(C)C)cn2c1Br)CCC(c1ccccc1)C3 (configuration not stated) |
| 3.9 | Cc1nc2c3c(ccn2c1C)CCC(c1ccccc1)C3 (configuration not stated) |

— ChEMBL document CHEMBL1137528, “Preparation of tetrahydroimidazo[2,1-a]isoquinolines and their use as inhibitors of gastric acid secretion” (Bioorg Med Chem, 2007)
